Laboratory results from ChEMBL document CHEMBL4350961, “Discovery of Pyrrolo[3,2- d]pyrimidin-4-one Derivatives as a New Class of Potent and Cell-Active Inhibitors of P300/CBP-Associated Factor Bromodomain” (J Med Chem, 2019).
Calls of active or inactive are those of the source. The calls are words filed in the database; no cut-off is given here.

Columns and labels:
[1] = target: Chromatin remodeling regulator CECR2 (Homo sapiens) (UniProt Q9BXF3); test: Binding affinity to human partial length CECR2 (P423 to D543 residues) expressed in bacterial expression system at 1 uM by BROMOscan assay
Outline: (§1)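 BROMOscan bromodomain cross-screen run by an outside service, compound at 1 µM against 32 recombinant bromodomains. Binding given as percent of control.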

[2] = target: Histone acetyltransferase p300 (Homo sapiens) (UniProt Q09472); test: Binding affinity to human partial length EP300 (A1040 to G1161 residues) expressed in bacterial expression system at 1 uM by BROMOscan assay; outline: as §1
[3] = Unbound fraction in Sprague-Dawley rat plasma at 1 uM measured after 16 hrs by equilibrium dialysis-based LC-MS/MS analysis; assay type: ADME, cell-free
[4] = system: Tyrosine-protein kinase ABL1 (Homo sapiens), P00519 [T315I]; test: Inhibition of recombinant human ABL T315I mutant (27 to end residues) at 10 uM using EAIYAAPFAKKK as substrate measured after 40 mins in presence of [gamma33P]ATP by scintillation counting method
[5] = target: 5'-AMP-activated protein kinase catalytic subunit alpha-1 (Homo sapiens) (UniProt Q13131); test: Inhibition of recombinant full-length human AMPKalpha1 at 10 uM using AMARAASAAALARRR as substrate measured after 40 mins in presence of [gamma33P]ATP by scintillation counting method
[6] = target: BMP-2-inducible protein kinase (Homo sapiens) (UniProt Q9NSY1); test: Inhibition of recombinant human BIKepsilon at 10 uM using peptide substrate measured after 120 mins in presence of [gamma33P]ATP by scintillation counting method
[7] = organism: Homo sapiens; test: Inhibition of recombinant human BrSK2 S251I mutant (2 to end residues) at 10 uM using KKLNRTLSFAEPG as substrate measured after 40 mins in presence of [gamma33P]ATP by scintillation counting method
[8] = target: Cyclin-Y/Cyclin-dependent kinase 16 (Homo sapiens) (UniProt Q00536+Q8ND76); test: Inhibition of recombinant full length human CDK16/cyclinY at 10 uM using PKSPKARKKL as substrate measured after 120 mins in presence of [gamma33P]ATP by scintillation counting method; assay type: protein-complex assay
[9] = target: CDK17/Cyclin-Y (Homo sapiens) (UniProt Q00537+Q8ND76); test: Inhibition of human CDK17/cyclinY at 10 uM using PKSPKARKKL as substrate measured after 120 mins in presence of [gamma33P]ATP by scintillation counting method; assay type: protein-complex assay
Outline: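 Kinase panel of 422 kinases screened by Eurofins KinaseProfiler at a single test-compound concentration of 10 µM.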

[10] = target: Myotonin-protein kinase (Homo sapiens) (UniProt Q09013); test: Inhibition of recombinant human DMPK (1 to 549 residues) at 10 uM using KKSRGDYMTMQIG as substrate measured after 40 mins in presence of [gamma33P]ATP by scintillation counting method
[11] = target: Ephrin type-A receptor 1 (Homo sapiens) (UniProt P21709); test: Inhibition of recombinant human EphA1 (568 to end residues) at 10 uM using KKKSPGEYVNIEF as substrate measured after 40 mins in presence of [gamma33P]ATP by scintillation counting method
[12] = target: Ephrin type-A receptor 3 (Homo sapiens) (UniProt P29320); test: Inhibition of recombinant human EphA3 (578 to end residues) at 10 uM using poly(Glu, Tyr) 4:1 as substrate measured after 40 mins in presence of [gamma33P]ATP by scintillation counting method
[13] = target: Tyrosine-protein kinase Lyn (Mus musculus) (UniProt P25911); test: Inhibition of mouse Lyn at 10 uM
[14] = target: Myosin light chain kinase, smooth muscle (Homo sapiens) (UniProt Q15746); test: Inhibition of recombinant human MLCK (1425 to 1771 residues) at 10 uM using […] as substrate measured after 40 mins in presence of [gamma33P]ATP by scintillation counting method
[15] = target: Serine/threonine-protein kinase Nek1 (Homo sapiens) (UniProt Q96PY6); test: Inhibition of recombinant human NEK1 (1 to 505 residues) at 10 uM using RLGRDKYKTLRQIRQ as substrate measured after 40 mins in presence of [gamma33P]ATP by scintillation counting method
[16] = target: Serine/threonine-protein kinase NLK (Homo sapiens) (UniProt Q9UBE8); test: Inhibition of recombinant human NLK (121 to end residues) at 10 uM using myelin basic protein as substrate measured after 40 mins in presence of [gamma33P]ATP by scintillation counting method
[17] = target: Platelet-derived growth factor receptor beta (Homo sapiens) (UniProt P09619); test: Inhibition of recombinant human PDGFRbeta (557 to end residues) at 10 uM using poly(Glu, Tyr) 4:1 as substrate measured after 40 mins in presence of [gamma33P]ATP by scintillation counting method
[18] = target: 3-phosphoinositide-dependent protein kinase 1 (Homo sapiens) (UniProt O15530); test: Inhibition of recombinant human PDK1 (52 to end residues) at 10 uM using PDKtide as substrate measured after 40 mins in presence of [gamma33P]ATP by scintillation counting method
[19] = target: Mitogen-activated protein kinase 11 (Homo sapiens) (UniProt Q15759); test: Inhibition of recombinant full-length human SAPK2b at 10 uM using myelin basic protein as substrate measured after 40 mins in presence of [gamma33P]ATP by scintillation counting method
[20] = system: Serine/threonine-protein kinase Sgk1 (Homo sapiens), O00141 [S422D]; test: Inhibition of recombinant human SGK S422D mutant (60 to end residues) at 10 uM using GRPRTSSFAEGKK as substrate measured after 40 mins in presence of [gamma33P]ATP by scintillation counting method
[21] = target: Serine/threonine-protein kinase 32C (Homo sapiens) (UniProt Q86UX6); test: Inhibition of recombinant full-length human STK32C at 10 uM using casein as substrate measured after 120 mins in presence of [gamma33P]ATP by scintillation counting method
[22] = target: Transcription initiation factor TFIID subunit 1-like (Homo sapiens) (UniProt Q8IZX4); test: Inhibition of human TAF1L (1428 to end residues) using RRRFRPASPLRGPPK as substrate measured after 120 mins in presence of [gamma33P]ATP by scintillation counting method
[23] = target: Testis-specific serine/threonine-protein kinase 3 (Homo sapiens) (UniProt Q96PN8); test: Inhibition of recombinant full-length human TSSK3 at 10 uM using AMARAASAAALARRR as substrate measured after 40 mins in presence of [gamma33P]ATP by scintillation counting method
[24] = target: Serine/threonine-protein kinase VRK2 (Homo sapiens) (UniProt Q86Y07); test: Inhibition of human VRK2 (1 to 336 residues) using casein as substrate measured after 40 mins in presence of [gamma33P]ATP by scintillation counting method
[25] = organism: Mus musculus; test: Inhibition of recombinant full-length mouse PI3K p110beta/p85alpha R123L mutant at 10 uM using phosphatidylinositol-4, 5-bisphosphate as substrate measured after 40 mins by HTRF assay

Chain of Tyrosine-protein kinase Lyn (Mus musculus) (P25911 whole entry, the tested form may be a part): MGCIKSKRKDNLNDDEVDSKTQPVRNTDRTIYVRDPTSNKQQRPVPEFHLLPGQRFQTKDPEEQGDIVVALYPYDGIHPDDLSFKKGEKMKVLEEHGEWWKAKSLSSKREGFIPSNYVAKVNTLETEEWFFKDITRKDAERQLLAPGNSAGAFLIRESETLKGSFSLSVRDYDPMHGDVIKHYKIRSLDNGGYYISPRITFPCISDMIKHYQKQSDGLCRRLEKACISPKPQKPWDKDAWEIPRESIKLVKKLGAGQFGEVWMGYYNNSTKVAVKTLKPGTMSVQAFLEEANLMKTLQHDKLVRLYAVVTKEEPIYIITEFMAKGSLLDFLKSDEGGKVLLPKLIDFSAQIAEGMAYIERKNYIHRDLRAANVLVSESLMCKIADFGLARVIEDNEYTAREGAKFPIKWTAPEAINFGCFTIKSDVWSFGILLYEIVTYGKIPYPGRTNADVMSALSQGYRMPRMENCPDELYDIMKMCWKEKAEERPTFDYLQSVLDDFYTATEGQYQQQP
Chain of Chromatin remodeling regulator CECR2 (Homo sapiens) (Q9BXF3 whole entry, looked up, the tested form may be a part): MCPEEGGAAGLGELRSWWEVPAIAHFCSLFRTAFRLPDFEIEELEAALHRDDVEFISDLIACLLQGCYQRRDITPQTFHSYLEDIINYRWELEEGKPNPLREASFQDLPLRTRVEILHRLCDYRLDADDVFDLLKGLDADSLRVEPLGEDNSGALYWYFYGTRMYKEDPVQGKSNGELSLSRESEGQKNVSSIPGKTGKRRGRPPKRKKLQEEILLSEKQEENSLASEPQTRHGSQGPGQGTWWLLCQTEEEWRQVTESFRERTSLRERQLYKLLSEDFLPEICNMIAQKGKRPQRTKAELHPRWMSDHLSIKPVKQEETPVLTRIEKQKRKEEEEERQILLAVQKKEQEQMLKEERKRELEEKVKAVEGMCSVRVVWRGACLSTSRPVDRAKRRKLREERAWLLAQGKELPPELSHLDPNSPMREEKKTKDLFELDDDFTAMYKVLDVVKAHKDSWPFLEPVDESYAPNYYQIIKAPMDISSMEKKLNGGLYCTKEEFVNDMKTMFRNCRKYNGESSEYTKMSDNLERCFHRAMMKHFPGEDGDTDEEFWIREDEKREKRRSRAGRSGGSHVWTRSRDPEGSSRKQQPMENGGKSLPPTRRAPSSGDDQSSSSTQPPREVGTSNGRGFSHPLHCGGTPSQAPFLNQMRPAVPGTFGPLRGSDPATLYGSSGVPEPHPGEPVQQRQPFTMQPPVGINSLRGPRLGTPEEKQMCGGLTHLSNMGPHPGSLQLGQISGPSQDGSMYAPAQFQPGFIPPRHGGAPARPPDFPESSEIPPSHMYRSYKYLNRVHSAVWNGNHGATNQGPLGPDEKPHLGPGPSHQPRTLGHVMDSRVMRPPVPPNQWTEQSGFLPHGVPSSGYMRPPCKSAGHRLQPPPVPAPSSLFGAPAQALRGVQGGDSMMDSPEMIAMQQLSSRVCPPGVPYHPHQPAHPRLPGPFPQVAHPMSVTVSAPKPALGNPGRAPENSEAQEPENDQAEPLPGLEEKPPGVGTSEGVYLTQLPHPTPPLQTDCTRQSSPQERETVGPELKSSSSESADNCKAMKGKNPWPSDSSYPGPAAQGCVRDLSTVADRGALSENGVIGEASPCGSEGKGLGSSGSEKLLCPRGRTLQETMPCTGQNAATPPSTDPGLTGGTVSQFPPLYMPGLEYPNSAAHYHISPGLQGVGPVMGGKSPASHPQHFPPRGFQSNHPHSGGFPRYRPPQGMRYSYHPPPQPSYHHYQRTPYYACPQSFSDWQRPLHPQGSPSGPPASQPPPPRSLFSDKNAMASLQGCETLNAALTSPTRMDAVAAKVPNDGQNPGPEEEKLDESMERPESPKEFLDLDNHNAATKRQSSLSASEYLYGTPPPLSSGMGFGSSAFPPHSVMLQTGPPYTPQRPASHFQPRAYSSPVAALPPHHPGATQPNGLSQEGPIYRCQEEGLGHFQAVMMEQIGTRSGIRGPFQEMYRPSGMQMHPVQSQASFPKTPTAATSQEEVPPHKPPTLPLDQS
Chain of 5'-AMP-activated protein kinase catalytic subunit alpha-1 (Homo sapiens) (Q13131 whole entry, looked up): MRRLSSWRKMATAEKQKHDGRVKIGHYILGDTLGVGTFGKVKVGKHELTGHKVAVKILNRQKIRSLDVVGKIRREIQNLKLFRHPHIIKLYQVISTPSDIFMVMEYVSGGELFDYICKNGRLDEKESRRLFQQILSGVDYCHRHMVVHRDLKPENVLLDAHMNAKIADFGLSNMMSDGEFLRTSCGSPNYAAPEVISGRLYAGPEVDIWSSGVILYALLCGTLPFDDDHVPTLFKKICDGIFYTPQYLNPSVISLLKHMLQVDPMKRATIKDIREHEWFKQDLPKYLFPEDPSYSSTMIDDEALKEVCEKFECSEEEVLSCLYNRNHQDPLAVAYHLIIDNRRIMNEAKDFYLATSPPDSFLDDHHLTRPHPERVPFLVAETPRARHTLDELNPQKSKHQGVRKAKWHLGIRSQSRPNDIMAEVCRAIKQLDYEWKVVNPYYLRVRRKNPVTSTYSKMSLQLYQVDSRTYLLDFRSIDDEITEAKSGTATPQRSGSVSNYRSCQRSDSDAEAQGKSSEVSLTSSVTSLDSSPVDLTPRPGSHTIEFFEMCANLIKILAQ
Chain of Transcription initiation factor TFIID subunit 1-like (Homo sapiens) (Q8IZX4 whole entry): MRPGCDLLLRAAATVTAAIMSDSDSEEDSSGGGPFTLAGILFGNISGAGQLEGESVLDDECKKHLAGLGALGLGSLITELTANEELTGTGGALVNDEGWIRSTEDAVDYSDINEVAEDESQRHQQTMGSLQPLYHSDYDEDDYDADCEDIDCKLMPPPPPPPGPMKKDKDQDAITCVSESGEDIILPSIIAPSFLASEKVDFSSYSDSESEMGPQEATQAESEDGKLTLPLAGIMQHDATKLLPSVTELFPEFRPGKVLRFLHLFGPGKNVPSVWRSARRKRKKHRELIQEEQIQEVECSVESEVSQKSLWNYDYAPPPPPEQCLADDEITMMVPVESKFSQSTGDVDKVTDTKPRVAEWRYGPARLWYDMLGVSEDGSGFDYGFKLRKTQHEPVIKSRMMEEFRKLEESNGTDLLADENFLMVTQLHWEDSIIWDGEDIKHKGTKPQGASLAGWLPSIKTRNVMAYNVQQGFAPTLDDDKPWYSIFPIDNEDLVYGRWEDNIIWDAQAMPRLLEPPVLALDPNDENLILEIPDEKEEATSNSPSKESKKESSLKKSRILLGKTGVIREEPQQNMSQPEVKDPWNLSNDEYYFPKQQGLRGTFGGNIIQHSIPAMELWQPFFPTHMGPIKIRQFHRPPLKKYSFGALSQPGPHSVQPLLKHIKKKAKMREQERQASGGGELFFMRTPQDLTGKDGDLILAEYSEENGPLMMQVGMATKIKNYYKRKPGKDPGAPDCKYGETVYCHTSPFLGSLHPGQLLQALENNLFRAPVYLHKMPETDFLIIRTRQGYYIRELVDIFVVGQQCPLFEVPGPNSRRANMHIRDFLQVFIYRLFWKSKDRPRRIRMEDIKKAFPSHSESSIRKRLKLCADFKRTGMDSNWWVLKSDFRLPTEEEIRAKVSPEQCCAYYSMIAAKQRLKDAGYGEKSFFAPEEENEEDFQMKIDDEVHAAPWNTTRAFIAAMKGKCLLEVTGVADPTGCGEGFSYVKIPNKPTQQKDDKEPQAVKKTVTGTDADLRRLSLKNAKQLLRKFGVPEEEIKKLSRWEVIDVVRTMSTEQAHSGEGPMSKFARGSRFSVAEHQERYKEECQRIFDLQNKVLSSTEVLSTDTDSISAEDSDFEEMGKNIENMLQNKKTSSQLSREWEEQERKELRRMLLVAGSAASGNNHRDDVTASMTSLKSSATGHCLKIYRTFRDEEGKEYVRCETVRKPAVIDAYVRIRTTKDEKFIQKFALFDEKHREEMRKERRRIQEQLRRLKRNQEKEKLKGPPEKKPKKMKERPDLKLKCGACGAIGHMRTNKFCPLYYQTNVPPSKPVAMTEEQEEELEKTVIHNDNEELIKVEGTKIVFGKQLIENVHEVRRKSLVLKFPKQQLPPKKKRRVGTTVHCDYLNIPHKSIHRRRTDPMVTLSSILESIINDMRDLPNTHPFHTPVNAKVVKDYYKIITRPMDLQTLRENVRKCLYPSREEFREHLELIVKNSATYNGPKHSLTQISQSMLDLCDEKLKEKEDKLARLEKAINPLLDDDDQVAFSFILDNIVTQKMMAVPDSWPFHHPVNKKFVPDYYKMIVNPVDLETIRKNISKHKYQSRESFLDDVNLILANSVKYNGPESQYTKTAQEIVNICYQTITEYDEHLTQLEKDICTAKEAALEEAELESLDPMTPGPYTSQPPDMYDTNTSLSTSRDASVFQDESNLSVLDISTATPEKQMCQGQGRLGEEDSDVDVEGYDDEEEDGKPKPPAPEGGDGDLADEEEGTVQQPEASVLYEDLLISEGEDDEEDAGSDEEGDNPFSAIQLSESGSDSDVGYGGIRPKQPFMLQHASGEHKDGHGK
Chain of Myotonin-protein kinase (Homo sapiens) (Q09013 whole entry, the tested form may be a part): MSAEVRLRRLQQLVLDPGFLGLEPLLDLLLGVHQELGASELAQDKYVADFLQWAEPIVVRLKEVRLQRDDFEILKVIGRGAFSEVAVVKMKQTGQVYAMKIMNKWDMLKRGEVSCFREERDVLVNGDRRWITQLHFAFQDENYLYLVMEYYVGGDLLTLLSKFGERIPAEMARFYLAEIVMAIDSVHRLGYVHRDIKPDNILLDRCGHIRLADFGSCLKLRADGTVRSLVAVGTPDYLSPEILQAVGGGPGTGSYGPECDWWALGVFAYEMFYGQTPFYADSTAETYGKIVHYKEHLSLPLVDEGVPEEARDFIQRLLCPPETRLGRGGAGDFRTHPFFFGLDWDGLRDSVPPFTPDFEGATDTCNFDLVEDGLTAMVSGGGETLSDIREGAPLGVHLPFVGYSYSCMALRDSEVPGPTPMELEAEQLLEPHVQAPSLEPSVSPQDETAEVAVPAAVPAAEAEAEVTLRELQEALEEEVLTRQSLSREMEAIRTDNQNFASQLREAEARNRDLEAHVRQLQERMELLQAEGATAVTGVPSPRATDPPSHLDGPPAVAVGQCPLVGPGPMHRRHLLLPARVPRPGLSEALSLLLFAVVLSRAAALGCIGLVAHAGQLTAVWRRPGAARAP

CN1C[C@H](Nc2nc3cc[nH]c3c(=O)n2C)C[C@H](c2ccc3c(c2)OCCO3)C1
Activity [1]: Active | Activity [2]: inactive | fraction unbound at 16 h, 1 µM [3]: 0.058 | inhibition [4]: inactive | inhibition [5]: inactive | inhibition [6]: inactive | inhibition [7]: inactive | inhibition [8]: inactive | inhibition [9]: inactive | inhibition [10]: inactive | inhibition [11]: inactive | inhibition [12]: inactive | inhibition [13]: inactive | inhibition [14]: inactive | inhibition [15]: inactive | inhibition [16]: inactive | inhibition [17]: inactive | inhibition [18]: inactive | inhibition [19]: inactive | inhibition [20]: inactive | inhibition [21]: inactive | inhibition [22]: inactive | inhibition [23]: inactive | inhibition [24]: inactive | inhibition [25]: inactive
